We go through eight compounds from ChEMBL document CHEMBL1124299, “Synthesis and thromboxane A2 antagonist activity of N-benzyltrimetoquinol analogues” (J Med Chem, 1988).

The species entered for assay [1] is Homo sapiens. Briefly: Inhibition of 0.5-0.7 uM of U-46,619 induced human platelet aggregation. Format: functional. Put shortly: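 Human platelet-rich plasma from donors medication-free for at least 10 days. Born turbidometric aggregation, with U46619 at the minimum concentration giving maximal aggregation. Inhibitor added 1 min before U46619. IC50 taken from the change in light-transmittance amplitude at 4 min.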

Assay [2] is filed under the species Rattus norvegicus. Briefly: Inhibition of U-46,619-induced contraction of Rat thoracic aorta in the presence of indomethacin. It counts as functional. Put shortly:
(§1)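 Rat thoracic aortic strips equilibrated 1 h in Krebs-Henseleit solution containing 3 X 10^-6 M indomethacin; TMQ analogues tested at 100 µM against U46619-induced contraction. Cumulative U46619 concentration-response curves by the van Rossum method. U46619 EC50 read graphically from individual percent response vs log concentration plots and expressed as pD2. Significance level 5% versus control.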

The species entered for assay [3] is Rattus norvegicus. Kind of assay: Inhibition of U-46,619-induced contraction of Rat thoracic aorta expressed as pKB value of the compound. It counts as functional.
The species named for assay [4] is Rattus norvegicus. Kind of assay: Inhibition of U-46,619-induced contraction of Rat thoracic aorta in the presence of indomethacin, at conc 100 uM. It counts as functional. The gist of the method: as §1
The species named for assay [5] is Homo sapiens. Briefly: Inhibition of 0.5-0.7 uM of U-46,619 induced [14C]5-HT secretion. Format: functional. The gist of the method:
(§2)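 Human platelet-rich plasma from medication-free volunteers. Dense-granule secretion measured as release of radioactivity from prelabeled platelets, induced by ADP or U46619. Inhibitors added 1 min before the inducer, which was used at the minimum concentration giving maximal aggregation. Values are IC50s.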

The species named for assay [6] is Rattus norvegicus. Kind of assay: Inhibition of U-46,619-induced contraction of Rat thoracic aorta in the presence of indomethacin (control). It counts as functional. The gist of the method: as §1
The species entered for assay [7] is Rattus norvegicus. Kind of assay: Inhibition against U-46,619-induced contraction of Rat thoracic aorta was determined expressed as pA2. Particulars: read-out: pA2 (converted). It counts as functional.
For assay [8], the species on record is Rattus norvegicus. Kind of assay: Log of KB that is, inhibition of U-46,619-induced contraction of Rat thoracic aorta in the presence of indomethacin. Format: functional.
For assay [9], the species on record is Rattus norvegicus. Briefly: Inhibition of U-46,619-induced contraction of Rat thoracic aorta in the presence of indomethacin(control). It counts as functional. The gist of the method: as §1
The species entered for assay [10] is Rattus norvegicus. Kind of assay: Inhibition of U-46,619-induced contraction of Rat thoracic aorta in the presence of indomethacin, KB. Format: functional.
For assay [11], the species on record is Homo sapiens. Kind of assay: Inhibition of 0.5-0.7 uM of ADP induced [14C]5-HT secretion. It counts as functional, organism-based. Conditions: in the assay text read “1.5-1.9 uM” for “0.5-0.7 uM”. Put shortly:
as §2

Assay [12] is filed under the species Homo sapiens. Kind of assay: Inhibition of 1.5-1.9 uM of ADP-induced human platelet aggregation. It counts as functional. The gist of the method:
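Platelet-rich plasma from human volunteers free of medication for at least 10 days. Turbidometric (Born) aggregation in a dual-channel aggregometer, with ADP at the minimum concentration giving maximal aggregation. Inhibitor added 1 min before ADP. IC50 derived from the change in light-transmittance amplitude at 6 min. Mean ± SEM of three preparations.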

Assay [13] is filed under the species Rattus norvegicus. Briefly: Inhibition of U-46,619-induced contraction of Rat thoracic aorta in the presence of indomethacin control). Format: functional. The gist of the method:
as §1

Molecules are shown by their SMILES.

Turning to `COc1cc(NCc2ccc3nc(N)nc(N)c3c2C)cc(OC)c1OC` [TRIMETREXATE], the figures for the IC50 in the assay listed under Homo sapiens [1] and in the assay listed under Homo sapiens [5] were 0.77 µM and 0.75 µM, respectively. The Kb in the assay listed under Rattus norvegicus [2] is 4.26 µM. In the assay listed under Rattus norvegicus [3], the negative-log KB (pKB) amounted to 5.37. Further, the pD2 in the assay filed under Rattus norvegicus [4] stood at 6.78.
Turning to `COc1cc(CC2c3cc(O)c(O)cc3CCN2Cc2ccc(Cl)cc2)cc(OC)c1OC` (stereo not given), the half-inhibitory concentration (IC50) was found to be 119 µM in the assay filed under Homo sapiens [1] and 128 µM in the assay listed under Homo sapiens [5]. The pD2 was 8.1 in the assay listed under Rattus norvegicus [6] and 8.09 in the assay filed under Rattus norvegicus [4].
Regarding `COc1cc(CC2c3cc(O)c(O)cc3CCN2Cc2ccc(C)cc2)cc(OC)c1OC` (stereo not given), the Kb in the assay filed under Rattus norvegicus [7] was 30.2 µM; in the assay filed under Rattus norvegicus [10], 55 µM. Further, the IC50 stood at 55.9 µM in the assay listed under Homo sapiens [1] and 40.4 µM in the assay filed under Homo sapiens [5]. The pKB in the assay listed under Rattus norvegicus [8] amounted to 4.26. For the same compound, the pD2 in the assay listed under Rattus norvegicus [4] came out at 7.58; in the assay filed under Rattus norvegicus [9], 8.05.
Turning to `COc1cc(CC2c3cc(O)c(O)cc3CCN2Cc2ccc(N)cc2)cc(OC)c1OC` (stereo not given), the IC50 in the assay listed under Homo sapiens [1] worked out at 27 µM; in the assay listed under Homo sapiens [11], 29.1 µM; in the assay filed under Homo sapiens [12] it was 40 µM; in the assay filed under Homo sapiens [5], 27.1 µM. Moreover, the pD2 in the assay listed under Rattus norvegicus [6] is 8.26; in the assay filed under Rattus norvegicus [4], 8.03. Also, in the assay filed under Rattus norvegicus [8], the negative logarithm of the KB (pKB) is given as 3.79. For the same compound, in the assay filed under Rattus norvegicus [10], the Kb worked out at 162 µM.
On to `COc1cc(CC2c3cc(O)c(O)cc3CCN2Cc2ccccc2)cc(OC)c1OC` (stereo not given), for which the IC50 in the assay listed under Homo sapiens [1] was determined as 67.4 µM; in the assay filed under Homo sapiens [11] it was 54.1 µM; in the assay filed under Homo sapiens [12] it was 67.5 µM; in the assay filed under Homo sapiens [5], 66.4 µM. The pD2 worked out at 8.11 in the assay listed under Rattus norvegicus [6] and 7.86 in the assay filed under Rattus norvegicus [4]. Further, the pKB in the assay filed under Rattus norvegicus [8] is 3.86. Besides, in the assay listed under Rattus norvegicus [10], the Kb is 138 µM.
Turning to `COc1ccc(CN2CCc3cc(O)c(O)cc3C2Cc2cc(OC)c(OC)c(OC)c2)cc1` (stereo not given), the IC50 was 50.2 µM in the assay filed under Homo sapiens [1] and 56.2 µM in the assay filed under Homo sapiens [5]. Moreover, the figures for the pD2 in the assay listed under Rattus norvegicus [6] and in the assay listed under Rattus norvegicus [4] were 8.07 and 7.64, respectively. In the assay filed under Rattus norvegicus [8], the pKB was found to be 4.16. Further, the Kb in the assay listed under Rattus norvegicus [10] worked out at 69.2 µM.
`COc1cc(CC2c3cc(O)c(O)cc3CCN2Cc2ccc([N+](=O)[O-])cc2)cc(OC)c1OC` (stereo not given): the concentration for half-maximal inhibition (IC50) came to 296 µM in the assay filed under Homo sapiens [1], 289 µM in the assay listed under Homo sapiens [11], 359 µM in the assay filed under Homo sapiens [12] and 269 µM in the assay listed under Homo sapiens [5]. Besides, the pD2 was 8.21 in the assay filed under Rattus norvegicus [6] and 7.84 in the assay filed under Rattus norvegicus [4]. The pKB in the assay listed under Rattus norvegicus [8] is given as 4.05. Besides, the Kb in the assay listed under Rattus norvegicus [10] stood at 89.1 µM.
Regarding `COc1cc(CC2c3cc(O)c(O)cc3CCN2Cc2ccc(Cl)c(Cl)c2)cc(OC)c1OC` (stereo not given), the IC50 was found to be 257 µM in the assay filed under Homo sapiens [1] and 264 µM in the assay listed under Homo sapiens [5]. For the same compound, the pD2 in the assay filed under Rattus norvegicus [4] is 8.22; in the assay listed under Rattus norvegicus [13], 8.12.
